From ChEMBL document CHEMBL4385635, “Styryl quinazolinones and its ethynyl derivatives induce myeloid differentiation” (Bioorg Med Chem Lett, 2019)
Calls of active or inactive are those of the source. No cut-off for these calls is given here.

How the values were obtained:
[1] = tested on: HL-60; experiment: Cytotoxicity against human HL60 cells assessed as reduction in cell viability at >3 uM; type: functional, cell-based
[2] = tested on: HL-60; experiment: Induction of apoptosis in human HL60 cells at 10 uM after 7 days; type: functional
In short: (§1)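 Apoptosis in compound-treated HL-60 cells was scored semi-quantitatively (− to +++), alongside the differentiation read-outs, against a 0.1% DMSO vehicle control.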

[3] = tested on: HL-60; experiment: Induction of differentiation of human HL60 cells assessed as increase in CEBPA mRNA expression at by QT-PCR analysis; type: functional, cell-based
In short: (§2)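 HL-60 cells were treated and CEBPA and CEBPE mRNA levels were measured by quantitative RT-PCR. Results are expressed as fold increase relative to DMSO-treated cells.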

[4] = tested on: HL-60; experiment: Induction of differentiation of human HL60 cells assessed as increase in CD11b positive cells after 7 days by flow cytometric analysis relative to control; type: functional, cell-based
In short: (§3)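 HL-60 cells were exposed to compound for 7 days, then stained with APC-conjugated anti-human/mouse CD11b antibody, with rat IgG2b as isotype control. CD11b-positive cells were measured by flow cytometry and reported as percent increase relative to the DMSO vehicle.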

[5] = tested on: HL-60; experiment: Cytotoxicity against human HL60 cells assessed as reduction in cell viability at 1 uM; type: functional, cell-based
[6] = tested on: HL-60; experiment: Induction of differentiation of human HL60 cells assessed as morphological changes at 1 uM after 7 days; type: functional, cell-based
In short: (§4)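 HL-60 cells were treated with compound, with 0.1% DMSO as vehicle control. Differentiation was judged by Wright-Giemsa morphology and NBT reduction, each scored semi-quantitatively from − through ± to +++.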

[7] = tested on: HL-60; experiment: Induction of differentiation of human HL60 cells assessed as morphological changes at 10 uM after 7 days by NBT reduction assay; type: functional
In short: (§5)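 HL-60 cells were screened for differentiation by Wright-Giemsa morphology and NBT reduction, and apoptosis was scored alongside. Controls were 0.1% DMSO as vehicle and ATRA at 1 μM as positive. Each result was graded on a semiquantitative scale (−, ±, + to +++).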

[8] = tested on: HL-60; experiment: Induction of differentiation of human HL60 cells assessed as morphological changes at 3 uM after 7 days; type: functional, cell-based; in short: as §4
[9] = tested on: HL-60; experiment: Cytotoxicity against human HL60 cells assessed as reduction in cell viability at 3 uM; type: functional, cell-based
[10] = tested on: HL-60; experiment: Induction of differentiation of human HL60 cells assessed as morphological changes at 10 uM after 7 days; type: functional; in short: as §5
[11] = tested on: HL-60; experiment: Induction of differentiation of human HL60 cells assessed as morphological changes at 10 uM after 7 days by Wright-Giemsa staining based assay; type: functional; in short: as §5
[12] = tested on: L1210; experiment: Cytotoxicity against mouse L1210 cells assessed as reduction in cell viability after 48 hrs by trypan blue staining-based hemocytometric analysis; type: functional; conditions: L1210, 48 h
[13] = tested on: HL-60; experiment: Induction of differentiation of human HL60 cells assessed as increase in CD11b positive cells at 7 uM after 7 days by flow cytometric analysis (reference value: 3.94%); type: functional
[14] = tested on: HL-60; experiment: Induction of differentiation of human HL60 cells assessed as increase in CEBPE mRNA expression at 7 uM by QT-PCR analysis; type: functional; in short: as §2
[15] = tested on: HL-60; experiment: Induction of differentiation of human HL60 cells assessed as increase in CEBPA mRNA expression at 7 uM by QT-PCR analysis; type: functional; in short: as §2
[16] = tested on: HL-60; experiment: Induction of differentiation of human HL60 cells assessed as increase in CD11b positive cells at 10 uM after 7 days by flow cytometric analysis (reference value: 3.94%); type: functional
[17] = tested on: HL-60; experiment: Induction of apoptosis in human HL60 cells at 3 uM after 7 days; type: functional; in short: as §5
[18] = tested on: HL-60; experiment: Induction of differentiation of human HL60 cells assessed as morphological changes at 3 uM after 7 days by Wright-Giemsa staining based assay; type: functional; in short: as §5
[19] = tested on: HL-60; experiment: Induction of differentiation of human HL60 cells assessed as morphological changes at 3 uM after 7 days by NBT reduction assay; type: functional; in short: as §5
[20] = tested on: HL-60; experiment: Induction of differentiation of human HL60 cells assessed as increase in CEBPE mRNA expression at by QT-PCR analysis; type: functional, cell-based
In short: (§6)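 HL-60 cells were treated with compound over a time course. CEBPA or CEBPE mRNA levels were measured and expressed as fold increase relative to the DMSO vehicle.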

[21] = biological target: Tubulin (Bos taurus, UniProt Q6B856+Q862L2+Q862F3); experiment: Inhibition of bovine brain tubulin polymerization
[22] = tested on: HL-60; experiment: Induction of differentiation of human HL60 cells assessed as morphological changes at 1 uM after 7 days by Wright-Giemsa staining based assay; type: functional
In short: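 Compound-treated HL-60 cells were stained with Wright-Giemsa and examined for granulocytic morphology. Scoring was semi-quantitative (− to +++) against a 0.1% DMSO vehicle control.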

[23] = tested on: HL-60; experiment: Induction of apoptosis in human HL60 cells at 1 uM after 7 days; type: functional; in short: as §1
[24] = tested on: HL-60; experiment: Induction of differentiation of human HL60 cells assessed as morphological changes at 1 uM after 7 days by NBT reduction assay; type: functional
In short: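 In compound-treated HL-60 cells, differentiation was read as NBT reduction. Scoring was semi-quantitative (−, ±, + to +++) against a 0.1% DMSO vehicle control.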

[25] = tested on: HL-60; experiment: Induction of differentiation of human HL60 cells assessed as increase in CEBPA mRNA expression at 1 uM by QT-PCR analysis; type: functional; in short: as §6
[26] = tested on: HL-60; experiment: Induction of differentiation of human HL60 cells assessed as increase in CD11b positive cells at 1 uM after 7 days by flow cytometric analysis (reference value: 3.94%); type: functional; in short: as §3
[27] = tested on: HL-60; experiment: Induction of differentiation of human HL60 cells assessed as increase in CEBPE mRNA expression at 10 uM by QT-PCR analysis; type: functional; in short: as §2
[28] = tested on: HL-60; experiment: Induction of differentiation of human HL60 cells assessed as increase in CEBPA mRNA expression at 10 uM by QT-PCR analysis; type: functional; in short: as §2
[29] = tested on: HL-60; experiment: Induction of differentiation of human HL60 cells assessed as increase in CEBPE mRNA expression at 3 uM by QT-PCR analysis; type: functional; in short: as §2
[30] = tested on: HL-60; experiment: Induction of differentiation of human HL60 cells assessed as increase in CEBPA mRNA expression at 3 uM by QT-PCR analysis; type: functional; in short: as §2
[31] = tested on: HL-60; experiment: Induction of differentiation of human HL60 cells assessed as increase in CD11b positive cells at 5 uM after 7 days by flow cytometric analysis (reference value: 3.94%); type: functional
[32] = tested on: HL-60; experiment: Induction of differentiation of human HL60 cells assessed as increase in CD11b positive cells at 3 uM after 7 days by flow cytometric analysis (reference value: 3.94%); type: functional

## Cc1ccc(-n2c(/C=C/c3ccc([N+](=O)[O-])o3)nc3ccsc3c2=O)cc1
[1]
  Activity: Active
[2]
  Activity: 5 - 30%

## O=c1c2sccc2nc(/C=C/c2ccc([N+](=O)[O-])o2)n1-c1ccccc1Cl
[3]
  Activity: Active
[4]
  Activity: inactive
[1]
  Activity: Active
[5]
  Activity: Active
[6]
  Activity: inactive
[2]
  Activity: 5 - 30%
[7]
  Activity: 5 - 30%

## COc1cc(/C=C/c2nc3ccccc3c(=O)n2-c2c(Cl)cccc2Cl)ccc1O
[2]
  Activity: 5 - 30%

## O=c1[nH]c(/C=C/c2ccc([N+](=O)[O-])o2)nc2ccsc12
[8]
  Activity: inactive
[3]
  Activity: Active
[4]
  Activity: inactive
[1]
  Activity: Active
[9]
  Activity: Active
[2]
  Activity: 5 - 30%
[7]
  Activity: 5 - 30%

## C#Cc1ccc(-n2c(/C=C/c3ccc(O)cc3)nc3ccccc3c2=O)cc1
[10]
  Activity: 5 - 30%
[2]
  Activity: 5 - 30%
[11]
  Activity: 5 - 30%
[7]
  Activity: 5 - 30%

## Cc1cc(-n2c(/C=C/c3ccccc3)nc3ccc(Cl)cc3c2=O)n(-c2ccccc2)n1
[12]
  IC50: 15 µM

## COc1ccccc1-n1c(/C=C/c2ccc([N+](=O)[O-])o2)nc2ccc(F)cc2c1=O
[13]
  Activity: 89%
[14]
  fold change (FC): 2.6
[3]; TDE = time-dependent effect
  Activity: Tde
[15]
  fold change (FC): 1.6
[16]
  Activity: 94.2%
[17]
  Activity: 30 - 60%
[2]
  Activity: >60%
[18]
  Activity: 5 - 30%
[11]
  Activity: 30 - 60%
[19]
  Activity: 5 - 30%
[7]
  Activity: 30 - 60%

## O=c1c2sccc2nc(/C=C/c2ccc([N+](=O)[O-])o2)n1-c1ccc(Cl)cc1
[8]
  Activity: inactive
[1]
  Activity: Active
[9]
  Activity: Active
[2]
  Activity: 5 - 30%

## O=C(O)c1cccc(-n2c(/C=C/c3ccc([N+](=O)[O-])o3)nc3ccccc3c2=O)c1
[11]
  Activity: 5 - 30%
[7]
  Activity: 5 - 30%

## Cc1cc(C#Cc2ccc(C(C)(C)C)cc2)ccc1-n1c(/C=C/c2ccc([N+](=O)[O-])o2)nc2ccccc2c1=O
[20]
  Activity: inactive
[3]
  Activity: inactive
[4]
  Activity: inactive
[10]
  Activity: 5 - 30%
[2]
  Activity: 5 - 30%
[11]
  Activity: 5 - 30%
[7]
  Activity: 5 - 30%

## Oc1nc(/C=C/c2ccccc2)nc2ccc(Cl)cc12
[21]
  IC50: 2.5 µM

## CC1=C(/C=C/C(C)=C/C=C/C(C)=C/C(=O)O)C(C)(C)CCC1 [TRETINOIN]
[22]
  Activity: >60%
[23]
  Activity: >60%
[24]
  Activity: >60%
[3]; TDE = time-dependent effect
  Activity: Tde
[25]
  fold change (FC): 3
[26]
  Activity: 96.4%

## O=c1c2ccccc2nc(/C=C/c2ccc([N+](=O)[O-])o2)n1-c1ccccc1F
[27]
  fold change (FC): 6
[3]; TDE = time-dependent effect
  Activity: Tde
[28]
  fold change (FC): 1.8
[16]
  Activity: 59%
[2]
  Activity: >60%
[11]
  Activity: 30 - 60%
[7]
  Activity: 30 - 60%

## COc1ccccc1-n1c(/C=C/c2ccc(O)c(O)c2)nc2ccccc2c1=O
[27]
  fold change (FC): 2.1
[3]; TDE = time-dependent effect
  Activity: Tde
[28]
  fold change (FC): 1.5
[16]
  Activity: 25.9 - 51.2%
[2]
  Activity: 5 - 30%
[11]
  Activity: 5 - 30%
[7]
  Activity: 5 - 30%

## O=c1c2cc(F)ccc2nc(/C=C/c2ccc([N+](=O)[O-])o2)n1-c1ccccc1
[29]
  fold change (FC): 10.3
[3]; TDE = time-dependent effect
  Activity: Tde
[30]
  fold change (FC): 2.5
[31]
  Activity: 68.6%
[17]
  Activity: 30 - 60%
[18]
  Activity: 30 - 60%
[19]
  Activity: 30 - 60%
[32]
  Activity: 42.2%

## O=c1c2sccc2nc(/C=C/c2ccc([N+](=O)[O-])o2)n1-c1cccc(Cl)c1
[8]
  Activity: inactive
[1]
  Activity: Active
[9]
  Activity: Active
[2]
  Activity: 5 - 30%
